Screening results from PubChem.
Rows were chosen to be rich in hits. Some 4.1% of all compounds tested hit in one or more screens of this group.
hERG rescue – hERG (human) protection from proarrhythmic block; Q12809; 310,000 compounds, 0.51% hits; activation (rescue from dofetilide block), less the hit threshold, % at 10 µM; AID 1511; CHO-hERG, FluxOR thallium flux, dofetilide IC70 present;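 active means activation above the mean of controls blocked by dofetilide plus 5 SD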;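 further: thallium influx through hERG after potassium depolarization seen as dye fluorescence rise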
KCNK9 inh – blocks the human KCNK9 two-pore domain potassium channel; AID 488922; HEK293 KCNK9, FluxOR thallium flux fluorescence; stronger effect = lower value; 310,000 compounds, 1.2% hits; Q9NPC2; B-score at 10 µM;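 active means ratio B-score over 3 SD below the library mean, with starting fluorescence within 5 SD of its mean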;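 further: negative B-score means less thallium flux so channel inhibition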
KCNQ1 block – blocks the human KCNQ1 potassium channel; AID 2642; B-score at 10 µM; 310,000 compounds, 1.3% hits; P51787; CHO-K1 KCNQ1, FluxOR thallium flux fluorescence; stronger effect = higher value;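 active means compounds whose thallium flux B-score, printed positive for inhibition, exceeds three library SD while starting fluorescence stays within three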;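 further: channel opened by potassium depolarization with thallium stimulus after 20 min compound exposure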
Cl transport mod – modulates chloride dependent transport by human KCC2. KCC2 cells, thallium flux FluoZin-2 fluorescence. 190,000 compounds, 2.2% hits. AID 1456. B-score of Tl+ flux slope (higher = more flux/activation; lower = inhibition) at 10 µM;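 active means thallium flux slope and its plate-corrected score both differing from the plate sample mean at a set confidence after two filtering rounds, in either direction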;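 further: slope of fluorescence scaled to starting intensity during 10 to 20 s after thallium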
KCNK3 inh – human KCNK3 channel inhibition, primary screen; O14649; B-score at 10 µM; CHO-KCNK3 thallium flux, FluxOR fluorescence; stronger effect = lower value; 340,000 compounds, 0.84% hits;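 active means B-score under library mean minus 4 SD, starting fluorescence ratio at most library mean plus 5 SD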;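 further: more negative B-score means stronger inhibition of thallium flux through KCNK3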
Target sequence (O14649 whole entry, looked up): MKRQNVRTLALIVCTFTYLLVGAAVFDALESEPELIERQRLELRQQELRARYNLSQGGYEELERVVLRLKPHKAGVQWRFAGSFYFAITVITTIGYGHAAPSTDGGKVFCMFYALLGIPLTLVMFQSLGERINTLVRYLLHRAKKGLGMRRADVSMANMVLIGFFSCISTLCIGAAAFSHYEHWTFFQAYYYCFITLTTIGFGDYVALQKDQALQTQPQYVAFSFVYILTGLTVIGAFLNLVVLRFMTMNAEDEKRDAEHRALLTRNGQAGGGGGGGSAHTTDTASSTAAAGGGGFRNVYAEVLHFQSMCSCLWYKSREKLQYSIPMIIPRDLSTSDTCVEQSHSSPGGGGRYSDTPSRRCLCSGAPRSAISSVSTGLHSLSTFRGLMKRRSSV
KCNQ1 act – potentiates or activates the human KCNQ1 potassium channel; CHO-K1 KCNQ1, thallium flux FluxOR fluorescence; stronger effect = higher value; P51787; AID 2648; 310,000 compounds, 0.35% hits; B-score at 10 µM;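 active means fluorescence ratio B-score, a plate-corrected score, at least three library SD, with initial intensity B-score within 5 SD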
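Assay system: stable KCNQ1 CHO-K1 line; medium: assay buffer, equal DMSO in all wells; timing: 90 min dye loading and 20 min compound exposure, both at room temperature; technique: kinetic FluxOR thallium fluorescence, 10-s 1-Hz baseline, 110-s post-stimulus read; read-out basis: B score of baseline-normalized fluorescence ratio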
KCNK3 inh conf – human KCNK3 channel inhibition, confirmation assay. shares compounds with KCNK3 inh. CHO-KCNK3 thallium flux, FluxOR fluorescence; 0% buffer, 100% carvedilol maximal block. ratio percent of control, % at 10 µM. 2,400 compounds, 99% hits;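 active means ratio percent of control, averaged over triplicates, above buffer control mean plus 5 SD, cut at about 64% in these data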;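 further: ratio is the fluorescence rise from min to max over baseline after thallium stimulus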
KCNK3 uninduced – KCNK3 inhibitor counter-screen hit in non-induced cells. thallium flux ratio (lower = more inhibition) at 10 µM. AID 651747. shares compounds with KCNK3 inh. 2,400 compounds, 40% hits. non-induced KCNK3 parental cells, FluxOR thallium flux; stronger effect = lower value;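 active means thallium flux ratio, averaged over three wells, more than 5 SD below the buffer control mean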;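 further: host cells are CHO cells without KCNK3 induction; ratio is peak minus trough fluorescence over baseline then normalized to buffer controls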
* marks the source's active call; other numbers are inactive results; i = inactive; nt = no result shown.

SMILES | hERG rescue | KCNK9 inh | KCNQ1 block | Cl transport mod | KCNK3 inh | KCNQ1 act | KCNK3 inh conf | KCNK3 uninduced
O=C(CNS(=O)(=O)c1ccc(Cl)c(C(F)(F)F)c1)NC1CCCCCC1 | nt | nt | nt | nt | i | nt | nt | nt
CC1(C)Oc2ccc3ccc(=O)oc3c2/C(=C/N)C1=O | -1.4 | i | i | -0.0759 | i | i | nt | nt
C/C(=N\NC(=O)CC1N=C(Cc2ccccc2)NNC1=O)c1ccncc1 (stereo not drawn) | -5.9 | i | i | -0.232 | i | i | nt | nt
Cc1cc(Cl)ccc1OCC(=O)N(Cc1cccs1)C1CCS(=O)(=O)C1 (stereo not drawn) | -10.0 | i | i | nt | -9.91* | i | 59.3* | 0.157*
O=C(O)C(c1ccccc1)C(O)C1CCCC1 (stereo not drawn) | nt | nt | nt | nt | i | nt | nt | nt
OC1CCCN(c2c3c(nc4cc(-c5cccc(Cl)c5)nn24)CCC3)C1 (stereo not drawn) | -4.8 | i | i | -0.844 | -10.5* | i | 92.7* | i
Cc1noc(C)c1COc1ccc(C(=O)N2CCN(c3ccccc3O)CC2)cc1 | nt | nt | nt | nt | i | nt | nt | nt
Nc1c(C(=O)N2CCCCCC2)oc2ccccc12 | -5.3 | i | i | nt | i | i | nt | nt
COc1ccc(C(=O)COc2ccccc2C(=O)Nc2ccccc2)cc1 | -5.1 | i | i | 0.034 | -9.84* | i | 108.3* | 0.16*
COc1cccc(C2NC(c3cccc(OC)c3O)C(C)C(=O)C2C)c1O (stereo not drawn) | -12.3 | i | i | -1.52 | i | i | nt | nt
CCCCOc1ccc(C(=O)NCCOc2cccc(OC)c2)cc1 | -5.2 | i | i | nt | i | i | nt | nt
CCOC(=O)/C(C#N)=C/c1cc2ccccc2nc1N1CCCCC1 | -8.7 | -7.25* | 12* | -1.43 | -9.54* | i | 0.0 | i
Cc1nn(CCC(=O)O)c2nc(-c3cccnc3)cc(C(F)(F)F)c12 | -1.2 | i | i | -0.418 | i | i | nt | nt
COC(=O)c1c(NC(=O)CSc2nnnn2-c2ccccc2)sc2c1CCCC2 | -2.8 | i | i | -1.25 | -9.42* | i | 95.7* | i
O=C(Nc1ccc2nc(SCc3ccc(Cl)cc3)sc2c1)c1ccccc1C(=O)N1CCOCC1 | -23.0 | i | 6* | nt | -8.74* | i | 97.0* | i
CCOc1cc(/C=N/NC(=O)C(O)(c2ccccc2)c2ccccc2)ccc1OC(=O)c1ccco1 | -14.1 | i | i | nt | -8.8* | i | 82.7* | i
Cc1ccc(S(=O)(=O)NCc2cccnc2)cc1C(=O)NC1CCCCC1 | -3.0 | i | i | nt | i | i | nt | nt
Cc1ccccc1S(=O)(=O)Oc1ccc2ccc(O)cc2c1 | -24.0 | i | i | nt | -10.2* | i | 97.3* | i
COc1ccc(Cl)cc1NC(=O)CN(C)C(=O)c1ccc(N2CCCCCC2)c([N+](=O)[O-])c1 | -16.6 | i | i | nt | -11.8* | i | 107.3* | i
O=C(NC1CCN(Cc2ccccc2)CC1)c1ccccc1OCc1ccccc1 | -9.5 | i | i | nt | -10.4* | i | 98.7* | i
COC(=O)c1ccccc1NC(=O)c1ccc(COc2cc(C)cc(C)c2)o1 | -6.9 | i | i | nt | -9.46* | i | 86.7* | i
Cc1ccc(C)c(N2CCN(S(=O)(=O)c3cccc4cccnc34)CC2)c1 | -10.4 | i | i | -0.722 | -9.85* | i | 115.7* | 0.149*
COc1ccc(NCc2nnc(SCC(=O)N3CCCc4ccccc43)o2)cc1 | -8.3 | i | i | nt | i | i | nt | nt
Cc1ccc(C)c(OCCNc2ncccc2[N+](=O)[O-])c1 | -1.8 | i | i | nt | -11.8* | i | 102.0* | i
COc1ccc2ccccc2c1CN1CCN(C(=O)c2ccco2)CC1 | -1.2 | i | i | nt | -11* | i | 90.3* | i
SMILES | hERG rescue | KCNK9 inh | KCNQ1 block | Cl transport mod | KCNK3 inh | KCNQ1 act | KCNK3 inh conf | KCNK3 uninduced
CCC1SC2=NC(C)=C(C(=O)OC)C(c3cccs3)N2C1=O (stereo not drawn) | -7.9 | i | i | -0.392 | -12.9* | i | 89.0* | i
CCOc1ccc(S(=O)(=O)Nc2ccc(C(=O)NCC(C)(C)N3CCOCC3)cc2)cc1 | -12.1 | i | i | nt | i | i | nt | nt
O=C(NCCC1=CCCCC1)c1ccc(Cl)c(S(=O)(=O)N2CCOCC2)c1 | -10.2 | i | i | -0.14 | i | i | nt | nt
COC(=O)c1ccc(CC(=O)c2nc3ccccc3s2)cc1 | -15.0 | i | i | 1.62 | i | i | nt | nt
COc1ccc(CCN2C(=S)N(C)C(=O)C2CC(=O)Nc2ccc(OC)cc2)cc1 (stereo not drawn) | -7.7 | i | i | -0.149 | -9.2* | i | 86.3* | 0.147*
CCCOc1cc(C)c(Cl)cc1S(=O)(=O)N(CC)CC | -0.4 | i | i | 0.457 | -11.2* | i | 99.3* | i
CCCc1cc(C(=O)Nc2ccc(C(=O)c3ccccc3)cc2)n(C)n1 | -15.2 | i | i | nt | -13.4* | i | 132.3* | 0.15*
CN1C(=O)Cc2cc(S(=O)(=O)N3CCN(c4ccc(Cl)cc4)CC3)ccc21 | -4.4 | i | i | nt | i | i | nt | nt
COc1ccc(C(CC(=O)Nc2ccc(F)cc2)c2ccccc2)cc1 (stereo not drawn) | -7.9 | i | i | -1.24 | i | i | nt | nt
CCOC(=O)c1ccccc1NC(=O)COC(=O)CC1CCCCC1 | -5.6 | i | i | nt | -9.68* | i | 105.3* | 0.151*
Cc1cccc(N=c2oc3cc(O)ccc3cc2C(N)=O)c1 | -14.1 | i | i | -0.0473 | -8.75* | i | 112.7* | i
CCN1C(=O)[C@H]2[C@H]3CN=C(SC)N3[C@@](Cc3ccccc3)(C(=O)OC)[C@H]2C1=O | nt | nt | nt | nt | i | nt | nt | nt
COc1cccc(Nc2nnc(SCc3cc([N+](=O)[O-])cc4c3OCOC4)s2)c1 | -14.1 | i | i | 0.305 | i | i | nt | nt
CC(=O)c1c(C)[nH]c(C(=O)Nc2nc(-c3ccc(Cl)cc3)cs2)c1C | -25.0 | i | i | -2.56 | i | i | nt | nt
C/C(=N\O)C(C)(C)Nc1cccc(Br)c1 | -6.2 | i | i | 0.31 | i | i | nt | nt
O=C(c1cccc2ccccc12)C1CCCN(C(=O)c2ccc(N3CCOCC3)cc2)C1 (stereo not drawn) | -13.8 | i | i | -0.424 | -9.27* | i | 98.7* | i
